Test [1] concerns the target T1, α-synuclein (Homo sapiens, UniProt P37840). The note with it: similar effect as WW2; cited from earlier work.
Test [2] addresses T1, α-synuclein. The test can be described thus: α-syn aggregation assay, CD spectroscopy. In kind it is biochemical. To be noted: 2 molar equivalents; for β CD signal, % β, α-syn assay: at 16 h (no time printed for MrH3b); for Effect on course, onset or lag time of α-syn aggregation (in words): monitored by CD and ThT. In outline:
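Recombinant full-length α-syn was expressed in E. coli BL21(DE3) and used at 100 μM in 20 mM Tris-HCl pH 7.5. Aggregation was started by HFIP addition (1.5 vol-% final) under continuous stirring at 37 °C, with or without inhibitor peptide and without ThT. Every 2–4 h, a 5 μL aliquot was diluted into 195 μL of 1.5% HFIP buffer (2.5 μM α-syn). Spectra were recorded in 0.1 cm cells to follow the random coil-to-β transition, corrected for inhibitor contribution.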

Test [3] addresses T1, α-synuclein. The test can be described thus: TEM imaging of α-syn aggregation assays. In kind it is biochemical. To be noted: 2 molar equivalents; images after 16–24 hrs; AA = amorphous aggregates. In outline: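 Full-length 140-residue α-syn was expressed in E. coli BL21(DE3) and purified by anion exchange. It was used at 100 μM in 20 mM Tris-HCl pH 7.5, at 37 °C with vigorous stirring, with or without peptide. HFIP was added to 1.5 vol-% to start aggregation. After 16–24 h, a freshly agitated 5 μL aliquot was adsorbed on formvar/carbon-coated copper grids, negatively stained with 2% uranyl acetate and imaged by TEM.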

Regarding `O=C(O[C@@H]1Cc2c(O)cc(O)cc2O[C@@H]1c1cc(O)c(O)c(O)c1)c1cc(O)c(O)c(O)c1` [EGCG, (−)-epigallocatechin-3-gallate], the “Excess of inhibitor required for non-amyloid α-syn aggregates” value at α-synuclein [1] was 5 fold excess.

Ac-KIVTSAK [ssMrH]: at α-synuclein [2], the “Time by which β CD signal appears, α-syn assay” value is reported as “β signal within 6 h, 100% 16 h hours”; the “β CD signal, % β, α-syn assay” value was determined as 100%; the “Effect on course, onset or lag time of α-syn aggregation (in words)” value is recorded as “no effects on the course of α-syn aggregation”. The “Fibril Morphology (TEM), α-syn” value on α-synuclein [3] is on record as “Normal”.

On to KKLTVWI [ssW], for which the “β CD signal, α-syn assay (in words)” value on α-synuclein [2] (100 μM α-syn, 1.5 vol-% HFIP) was “Helical at 4–6 hours 80 % β at 16 h”. Besides, at α-synuclein [2], the “β CD signal, % β, α-syn assay” value was 80% and the “Effect on course, onset or lag time of α-syn aggregation (in words)” value is on record as “delays aggregation (as monitored by CD)”. Besides, at α-synuclein [3], the “Fibril Morphology (TEM), α-syn” value is recorded as “Normal + AA”.

These data come from publication PMC3177973 (Biochemistry, 2011).
